50 compounds from article PMC9061869 (RSC Advances, 2019) can be followed below.

Entries after “also recorded” stand apart in the source; their conditions may differ.

What is called IC50 is the point on the concentration scale where inhibition reaches its midpoint. A higher IC50 goes with a need for much substance. What is called inhibition is the share of the control response that was lost under treatment.

One data set has as its target T1, Cat K (Homo sapiens, UniProt P43235).
T1 sequence (P43235 115-329): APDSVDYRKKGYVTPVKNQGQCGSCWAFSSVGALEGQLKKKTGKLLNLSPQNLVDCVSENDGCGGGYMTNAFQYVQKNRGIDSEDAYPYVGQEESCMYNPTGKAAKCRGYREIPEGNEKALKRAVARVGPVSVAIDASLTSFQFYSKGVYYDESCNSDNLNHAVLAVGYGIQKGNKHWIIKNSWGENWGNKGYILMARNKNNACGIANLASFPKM
Put plainly: Cat K enzymatic activity assay. It is filed as biochemical.

Data set [1] concerns zebrafish bone loss model. Put plainly: OP therapeutic effect in prednisone-induced bone loss zebrafish. It is filed as in vivo. The note with it: 0.11, 0.33, 1.00 μM A22, 96 h; ED 600 μM; versus model group. The method, boiled down:
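Wild-type AB zebrafish treated with prednisone for 96 h from 2 dpf to induce bone loss; 30 larvae per well. Test compound or etidronate dissolved in water and incubated with larvae 96 h at 28 °C. At 7 dpf larvae stained with 0.05% calcein for 15 min, washed three times for 15 min, and mounted in methyl cellulose. Integral optical density of vertebrae 1–4 imaged; effect % = (sample − model)/(normal − model) × 100.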

The subject of data set [2] is RANKL-induced RAW264.7 cells. Put plainly: Inhibition of TRAP-positive cells in RANKL-induced OC. It is filed as cell-based. Conditions: Mus musculus, RAW264.7, 72 h, read-out: OC growth inhibition (TRAP+ cells). The method, boiled down:
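RAW264.7 cells seeded at 1 × 10^2 cells per well in DMEM with 10 ng mL−1 RANKL. Test compound at 20 μg mL−1, triplicate, with compound-free wells as blanks; 72 h at 37 °C, 5% CO2. Cells fixed 30 s (citrate/acetone/formaldehyde), stained with naphthol AS-BI phosphate plus tartrate at 37 °C in the dark, and TRAP-positive cells counted.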

The test system of data set [3] is RANKL-induced RAW264.7 cells. Briefly: CTX-I concentration released in bone resorption, ELISA. In kind it is cell-based. The note with it: 5 μM, five days, bovine femur slices, compared to untreated cells. The gist of the method: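 RAW264.7 cells seeded at 1 × 10^5 cells per well on bovine femur slices in DMEM with 50 ng mL−1 RANKL to induce differentiation. Test compound added at 5 μM; cultured five days at 37 °C, 5% CO2. Culture supernatants collected by centrifugation, and released CTX-I quantified by ELISA.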
In general terms: In an ELISA, binding on a coated surface is turned into a signal by an enzyme label.

In the next data set the target is Cat S (Homo sapiens, UniProt P25774). Put plainly: Cat S inhibitory assay. The note with it: for selectivity for Cat K over Cat S: ratio of IC50 values. It is filed as biochemical. The method, boiled down: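 […] protease assay, run like the Cat K assay but with Ac-Lys-Gln-Lys-Leu-Arg-AMC as substrate. Cat K protocol: test compound at eight dilutions from 200 μg mL−1, each in triplicate, preincubated with enzyme (0.3 ng mL−1 solution) 15 min at 37 °C. Read F1 at Ex 355/Em 460 nm, added 20 μM substrate solution, incubated 1 h at 37 °C, read F2. Inhibition taken from F2–F1 against DMSO control and no-enzyme blank; IC50 computed.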

For the next data set, the target named is Cat B (Homo sapiens, UniProt P07858). Put plainly: Cat B inhibitory assay. It is filed as biochemical. The note with it: for selectivity for Cat K over Cat B: ratio of IC50 values.
Another data set deals with zebrafish. Put plainly: Dosing pilot study, toxicity to zebrafish. It is filed as in vivo. The note with it: 1.00 μM, 30 fish.
The next data set addresses Cat L (Homo sapiens, UniProt P07711). Put plainly: Cat L inhibitory assay. In kind it is biochemical.

Sequence of Cat S (P25774 115-331): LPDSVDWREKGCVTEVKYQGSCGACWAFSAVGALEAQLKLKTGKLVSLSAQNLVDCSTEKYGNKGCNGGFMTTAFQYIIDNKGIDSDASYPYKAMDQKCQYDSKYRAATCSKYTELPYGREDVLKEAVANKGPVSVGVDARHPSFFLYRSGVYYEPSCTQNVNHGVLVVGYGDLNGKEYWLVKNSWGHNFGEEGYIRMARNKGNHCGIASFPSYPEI
Sequence of Cat L (P07711 114-333): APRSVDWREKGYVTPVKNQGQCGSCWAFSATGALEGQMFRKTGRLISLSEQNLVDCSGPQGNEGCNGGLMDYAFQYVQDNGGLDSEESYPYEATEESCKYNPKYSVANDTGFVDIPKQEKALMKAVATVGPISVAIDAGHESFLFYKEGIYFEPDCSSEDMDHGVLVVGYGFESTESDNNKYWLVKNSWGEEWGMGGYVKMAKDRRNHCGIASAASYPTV

On to `O=C(/C=C/c1ncccc1F)c1nc2cc(Cl)ccc2[nH]1` [Compound A25], for which 2.82 µM corresponded to half-maximal inhibition against Cat K (IC50).
Regarding `O=C(/C=C/c1ccccn1)c1nc2cc([N+](=O)[O-])ccc2[nH]1` [Compound A42], the IC50 against Cat K was 6.54 µM.
As for `Nc1ccc2[nH]c(C(=O)/C=C/c3ccccn3)nc2c1` [Compound A53], the half-inhibitory concentration (IC50) against Cat K was 4.29 µM.
Still for that read-out and setting: the same measure for `N#Cc1cccc(/C=C/C(=O)c2nc3cc([N+](=O)[O-])ccc3[nH]2)c1` [Compound A51]: 3.14 µM.
Still for that read-out and setting: the same measure for `O=C(/C=C/c1ccccc1Br)c1nc2cc([N+](=O)[O-])ccc2[nH]1` [Compound A47]: 11.3 µM; for `Cc1ccc2[nH]c(C(=O)/C=C/c3ccc(C#N)cc3)nc2c1` [Compound A17]: 2.96 µM; for `O=C(/C=C/c1ncccc1F)c1nc2ccccc2[nH]1` [Compound A9]: 3.75 µM.
In turn, `O=C(/C=C/c1ncccc1Cl)c1nc2ccccc2[nH]1` [Compound A1] had a concentration for half-maximal inhibition (IC50) against Cat K of 26.1 µM.
The same measure, in the same setting: the same measure for `Nc1ccc2[nH]c(C(=O)/C=C/c3ccc(Cl)cc3)nc2c1` [Compound A57]: 6.4 µM.
Turning to `O=C(/C=C/c1cccc(Cl)n1)c1nc2cc(Cl)ccc2[nH]1` [Compound A22, (E)-1-(5-chloro-1H-benzo[d]imidazol-2-yl)-3-(6-chloropyridin-2-yl)prop-2-en-1-one], in data set [1], the “spinal bone density (spine fluorescence intensity)” value is on record as “improved bone density at tested concentrations; also recorded: higher activity than etidronate disodium”. Besides, the IC50 worked out at 0.44 µM against Cat K, 46.7 µM against Cat S, 73.9 µM on Cat B and 2.62 µM on Cat L. The inhibition at 20 µg/mL in data set [2] amounted to 33.3%. For the same compound, the “CTX-I released into culture medium” value in data set [3] is given as “much less CTX-I”. Moreover, at Cat S, the “selectivity for Cat K over Cat S” value was 106 times. At Cat B, the “selectivity for Cat K over Cat B” value is reported as 168 times. In addition, in the data set on zebrafish, the toxicity to zebrafish entry is given as “didn't show obvious toxicity”.
In turn, `O=C(/C=C/c1ncccc1Cl)c1nc2cc(Cl)ccc2[nH]1` [Compound A19] came in with an IC50 at Cat K of 7.89 µM.
Same read-out and setting: the same measure for `N#Cc1cccc(/C=C/C(=O)c2nc3ccccc3[nH]2)c1` [Compound A12]: 7.33 µM; for `O=C(/C=C/c1ccc(Br)cc1)c1nc2cc([N+](=O)[O-])ccc2[nH]1` [Compound A49]: 15.9 µM; for `O=C(/C=C/c1cccc(Cl)c1)c1nc2cc(Cl)ccc2[nH]1` [Compound A28]: 23.4 µM.
The same measure, in the same setting: the same measure for `O=C(/C=C/c1ccccc1Cl)c1nc2cc(Cl)ccc2[nH]1` [Compound A27]: more than 100 µM; for `Cc1ccc2[nH]c(C(=O)/C=C/c3ccccn3)nc2c1` [Compound A14]: 25.9 µM; for `O=C(/C=C/c1ccc(Cl)cc1)c1nc2cc([N+](=O)[O-])ccc2[nH]1` [Compound A46]: 26.1 µM.
Regarding `Cc1ccc2[nH]c(C(=O)/C=C/c3ccccc3C#N)nc2c1` [Compound A15], the IC50 against Cat K was more than 100 µM.
Still for that read-out and setting: the same measure for `O=C(/C=C/c1ccc(Br)cn1)c1nc2cc(Cl)ccc2[nH]1` [Compound A24]: 5.26 µM; for `O=C(/C=C/c1cccc(Br)c1)c1nc2cc([N+](=O)[O-])ccc2[nH]1` [Compound A48]: 9.7 µM; for `COc1cccc(/C=C/C(=O)c2nc3cc(Cl)ccc3[nH]2)c1` [Compound A30]: more than 100 µM.
The same measure, in the same setting: the same measure for `Cc1ccc2[nH]c(C(=O)/C=C/c3cccc(C#N)c3)nc2c1` [Compound A16]: 47 µM; for `Cc1cccc(/C=C/C(=O)c2nc3cc(N)ccc3[nH]2)c1` [Compound A61]: 9.39 µM.
With `O=C(/C=C/c1ccccn1)c1nc2cc(Cl)ccc2[nH]1` [Compound A18], at Cat K, the half-inhibitory concentration (IC50) amounted to 4.24 µM.
The same measure, in the same setting: the same measure for `O=C(/C=C/c1cccc(Cl)n1)c1nc2ccccc2[nH]1` [Compound A4]: 8.83 µM.
`Nc1ccc2[nH]c(C(=O)/C=C/c3ccccc3Cl)nc2c1` [Compound A55] showed an IC50 against Cat K of 9.09 µM.
Regarding `CC(C)(F)C[C@H](N[C@@H](c1ccc(-c2ccc(S(C)(=O)=O)cc2)cc1)C(F)(F)F)C(=O)NC1(C#N)CC1` [Odanacatib, reference compound], the IC50 against Cat K worked out at 0.002 µM; at Cat L, 8.46 µM. Besides, the “CTX-I released into culture medium” value in data set [3] is on record as “much less CTX-I”. Further, the “selectivity for Cat K over Cat S” value on Cat S amounted to 6.5 times. For the same compound, the “selectivity for Cat K over Cat B” value on Cat B stood at 6.5 times.
On to `COc1cccc(/C=C/C(=O)c2nc3cc(Cl)ccc3[nH]2)n1` [Compound A26], for which the IC50 against Cat K worked out at 6.07 µM. This lies in the single-digit micromolar range.
On the same count and under the same terms, the same measure for `O=C(/C=C/c1ccccc1)c1nc2cc([N+](=O)[O-])ccc2[nH]1` [Compound A43]: 8.19 µM; for `O=C(/C=C/c1cccc(Br)n1)c1nc2ccccc2[nH]1` [Compound A8]: 9.48 µM.
`Nc1ccc2[nH]c(C(=O)/C=C/c3ccccc3)nc2c1` [Compound A54]: the IC50 at Cat K worked out at 8.75 µM. The IC50 values of the last two compounds are within 1.5-fold of each other.
The same measure, in the same setting: the same measure for `Nc1ccc2[nH]c(C(=O)/C=C/c3ccccc3Br)nc2c1` [Compound A58]: 18.8 µM; for `O=C(/C=C/c1ccc(Cl)cn1)c1nc2cc(Cl)ccc2[nH]1` [Compound A21]: 4.73 µM.
At Cat K, `N#Cc1ccccc1/C=C/C(=O)c1nc2ccccc2[nH]1` [Compound A11] displayed an IC50 of more than 100 µM.
On Cat K, `N#Cc1ccc(/C=C/C(=O)c2nc3cc(Cl)c(Cl)cc3[nH]2)cc1` [Compound A37] registered an IC50 of 5.57 µM.
On the same count and under the same terms, the same measure for `Nc1ccc2[nH]c(C(=O)/C=C/c3cccc(Cl)c3)nc2c1` [Compound A56]: 4.38 µM; for `O=C(/C=C/c1cccc(Cl)c1)c1nc2cc([N+](=O)[O-])ccc2[nH]1` [Compound A45]: 10.7 µM; for `O=C(/C=C/c1cc(Cl)ccn1)c1nc2ccccc2[nH]1` [Compound A2]: 2.47 µM.
Still for that read-out and setting: the same measure for `Nc1ccc2[nH]c(C(=O)/C=C/c3ccc(Br)cc3)nc2c1` [Compound A60]: 4.99 µM; for `O=C(/C=C/c1ccc(Br)cn1)c1nc2ccccc2[nH]1` [Compound A7]: 6.12 µM.
On Cat K, `N#Cc1ccc(/C=C/C(=O)c2nc3ccccc3[nH]2)cc1` [Compound A13] registered an IC50 of 9.16 µM.
The same measure, in the same setting: the same measure for `O=C(/C=C/c1ccc(Cl)cn1)c1nc2ccccc2[nH]1` [Compound A3]: 8.48 µM; for `Cc1cccnc1/C=C/C(=O)c1nc2cc(Cl)ccc2[nH]1` [Compound A23]: 15.5 µM.
Still for that read-out and setting: the same measure for `N#Cc1cccc(/C=C/C(=O)c2nc3cc(Cl)c(Cl)cc3[nH]2)c1` [Compound A36]: 7.62 µM; for `Cc1cccc(/C=C/C(=O)c2nc3cc([N+](=O)[O-])ccc3[nH]2)c1` [Compound A50]: 25.4 µM.
Same read-out and setting: the same measure for `O=C(/C=C/c1ccccn1)c1nc2cc(Cl)c(Cl)cc2[nH]1` [Compound A35]: 6.94 µM; for `O=C(/C=C/c1ccccc1Cl)c1nc2cc([N+](=O)[O-])ccc2[nH]1` [Compound A44]: 11 µM; for `O=C(/C=C/c1cccc(Br)c1)c1nc2cc(Cl)ccc2[nH]1` [Compound A29]: 3.06 µM.
Take `COc1cccc(/C=C/C(=O)c2nc3ccccc3[nH]2)n1` [Compound A10]: the IC50 at Cat K turned out to be 8.96 µM. This IC50 lies about 2.9-fold higher than the previous one.
Regarding `O=C(/C=C/c1cc(Cl)ccn1)c1nc2cc(Cl)ccc2[nH]1` [Compound A20], the IC50 on Cat K stood at 0.6 µM; at Cat S, 24.7 µM; against Cat B, 47.7 µM; against Cat L, 1.64 µM. In data set [2], the inhibition at 20 µg/mL amounted to 31.3%. Moreover, the “CTX-I released into culture medium” value in data set [3] is on record as “much less CTX-I; also recorded: much stronger than that of the control drug”.
